# High-throughput results as filed in PubChem BioAssay.
# Fibroblast inh – antiproliferative effect on LL 47 fibroblasts – human, LL 47 cells, CellTiter-Glo luminescence, primary screen | hit rate 1.1% among 85,000 | AID 719, 2007 | LL 47 human lung fibroblast viability, ATP luminescence; stronger effect = lower value | viability, % at 10 µM;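 active = viability at or below 50% in the single dose screen; inactive = viability above 50%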;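 also: compound exposure lasted 72 h before the ATP readout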
#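 material = human LL 47 lung fibroblast cells | dosing = compounds added from tenfold dosing solution, 0.1% DMSO final | timing = overnight cell rest, 72 h compound treatment at 37 °C | measured by = CellTiter-Glo luminescence measuring cellular ATP | evaluation = % viability versus median cells-only luminescence | control set = cell-only wells, no compound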
# H69AR inhibit – proliferation blockers of H69AR lung cancer cells, primary screen, cell-based, human, 86K library. viability, % at 10 µM. hit rate 6% among 85,000. H69AR lung tumor viability, ATP luminescence, 72 h; stronger effect = lower value;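 active = viability at or below 40%; inactive = viability above 40%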;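 also: multidrug resistant small cell line overexpressing MRP-1 efflux transporter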
# Pyk2 oligo antag – antagonists of Pyk2 self-association, primary screen, Q293 cells, FERM NanoBiT luminescence, HTS | Protein-tyrosine kinase 2-beta (Homo sapiens), Q14289 | z-score (the deposit names both 25 µM and 10 µM) | hit rate 0.83% among 99,000 | stronger effect = lower value;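 active = Z-score of -3 or lower, scaled per plate to the spread of control and sample wells; inactive = z-score above -3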;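 also: negative z-score means lost luminescence so less FERM oligomerization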
# Jurkat viability – cytotoxicity toward Jurkat T cells, primary screen, cytotoxicity control, cell-based, Jurkat E6.1, 60K MLSMR library. Jurkat E6.1 viability, ATP luminescence, 48 h. inhibition, % at 4 µM. hit rate 1.2% among 56,000. AID 463, 2006;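 active = inhibition above the mean inhibition of all tested compounds plus 3 SD, cut at about 28% in these data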
# HUVEC inhibit – inhibitors of HUVEC proliferation, primary screen, cell-based, 384-well; CellTiter-Glo luminescence, 72 h; stronger effect = lower value; viability, % at 10 µM (by protocol); hit rate 1.1% among 86,000; AID 648, 2007;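 active = viability at or below 30%; inactive = viability above 30%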
# F-actin modifier – modifiers of F-actin cytoskeleton organization, primary screen, imaging, HUVEC, phalloidin staining, high-content imaging; HUVEC TNFa F-actin phalloidin imaging; inhibition, % at 2 µM; hit rate 0.18% among 91,000; AID 836, 2007;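 active = inhibition above the batch mean plus 3 SD and confirmed as a hit by visual image inspection, cut at about 30% in these data, passing the limit was not always enough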
# A number is an active result; . = inactive; / = no result shown. Rows were chosen to be rich in hits. Some 6% of all compounds tested hit in one or more screens of this group.
SMILES,Fibroblast inh,H69AR inhibit,Pyk2 oligo antag,Jurkat viability,HUVEC inhibit,F-actin modifier
Cc1csc(NC(=O)c2c(O)c3c(n(CC(C)C)c2=O)CCCC3)n1,.,33,.,.,.,.
CCOc1ccc(Oc2ccc(-c3nnc(-c4ccccc4)o3)cc2[N+](=O)[O-])cc1,/,/,.,/,/,.
CCCCNc1nc2c(c(=O)n(C)c(=O)n2C)n1CCC,/,/,/,.,/,/
Cc1nc2c(-c3ccccc3)c(C)nn2c(C)c1CCC(=O)O,.,.,/,.,.,.
Cc1cccc(CS(=O)(=O)c2nnc([C@H](Cc3ccccc3)NC(=O)OC(C)(C)C)o2)c1,.,0.5,.,/,.,.
CC(=O)N(Cc1ccc(F)cc1)C1=C(NCCc2ccccc2)C(=O)c2ccccc2C1=O,1.8,1.2,-3.18,/,4.3,.
CCOC(=O)c1c(C)[nH]c(C(=O)COC(=O)c2oc3ccccc3c2C)c1C,.,.,.,/,.,.
Cc1cccc(-n2ncc3c(NCc4ccccn4)ncnc32)c1,.,.,.,.,.,.
CCc1nnc(NC(=O)C2Cc3ccccc3CN2S(=O)(=O)c2ccc(C)cc2)s1 (centres undefined),.,.,-3,/,.,.
Cc1ccnc(N2C(=O)OC(C)(C)C2(C)O)c1 (centres undefined),.,.,.,.,.,/
CCOC(=O)C1=C(c2ccccc2)NC(SCC(=O)Nc2cccc(C)c2)=C(C#N)C1c1ccco1 (centres undefined),/,/,-4,.,/,.
CCc1ccc2oc(-c3cc(N)cc(C)c3O)nc2c1,.,23,.,47,.,.
CCC(=O)NC(c1cccc([N+](=O)[O-])c1)c1c(OC(C)=O)ccc2ccccc12 (centres undefined),.,.,-3.3,/,.,.
S=C(NCC1CCCCC1)Nc1cccnc1,/,/,.,/,/,/
CC1CCCC(NC(=O)c2ccc(CNc3c(N4CCCC4)c(=O)c3=O)cc2)C1C (centres undefined),.,.,/,.,.,/
CN1/C(=C\C(=O)c2ccco2)C(C)(C)c2ccccc21,.,.,.,.,.,.
O=C(O)c1ccccc1NS(=O)(=O)c1ccc2c3c(cccc13)C(=O)N2,/,/,.,.,/,/
Clc1ccc2nc(C3CCN(Cc4nnnn4C4CCCCC4)CC3)[nH]c2c1,.,15,.,/,.,.
Cc1sc(NC(=O)c2ccco2)c(C(c2cccnc2)N2CCN(C)CC2)c1C (centres undefined),.,.,.,/,.,.
Cn1c(=O)oc2cc(S(=O)(=O)N3CCN(c4cccc(Cl)c4)CC3)ccc21,.,24,.,.,.,/
O=C(NCc1ccco1)c1cnc2n(c1=O)CCS2,.,.,.,.,.,.
NC(=O)CSc1nc(-c2ccccc2Cl)ns1,.,.,.,.,.,.
O=C1CCCN1c1ccc(S(=O)(=O)NCCOc2ccccc2)cc1,.,.,.,/,.,.
O=S(=O)(/C=C/c1ccccc1)Oc1ccccc1,.,7.4,.,/,.,.
Cc1ccc(-n2nnc3c(=O)n(Cc4cc(C)ccc4C)cnc32)cc1,.,33,.,.,.,.
SMILES,Fibroblast inh,H69AR inhibit,Pyk2 oligo antag,Jurkat viability,HUVEC inhibit,F-actin modifier
CN(C)S(=O)(=O)c1ccc(Cl)c(NC(=O)CSc2nc3ccccc3c(=O)n2CCCN2CCOCC2)c1,/,/,.,/,/,/
O=S(=O)(c1cccc2cccnc12)N1CCN(c2ccccc2)CC1,.,.,.,/,.,.
O=C1CC(c2ccco2)Cc2nc(Nc3nc(-c4ccccc4)c4ccccc4n3)ncc21 (centres undefined),25,/,.,.,.,.
O=C(Nc1ccc(-c2cn3ccsc3n2)cc1)c1ccc(F)c(S(=O)(=O)N2CCOCC2)c1,.,.,-3.68,.,.,.
Cc1ccc(-n2ncc3c(=O)[nH]c(SCC(=O)N4CCCc5ccccc54)nc32)cc1,.,32,.,.,.,.
CCC1(C)CC(C(CC(=O)O)c2ccc(C)cc2)CCO1 (centres undefined),.,.,.,/,.,.
Cc1[nH]n(-c2ccc([N+](=O)[O-])cc2)c(=O)c1C=NCCN1CCN(C(=O)c2ccc(F)cc2)CC1,.,.,.,/,.,/
Cc1cc(C)cc(N(C(C)C(=O)NCCC2=CCCCC2)S(C)(=O)=O)c1 (centres undefined),.,.,.,/,.,.
